# Experiments:
# OR51L1 (Homo sapiens) = biological target: T1, OR51L1 (Homo sapiens) (UniProt Q8NGJ5); details: stereoisomer not certain
# T1 sequence (whole entry): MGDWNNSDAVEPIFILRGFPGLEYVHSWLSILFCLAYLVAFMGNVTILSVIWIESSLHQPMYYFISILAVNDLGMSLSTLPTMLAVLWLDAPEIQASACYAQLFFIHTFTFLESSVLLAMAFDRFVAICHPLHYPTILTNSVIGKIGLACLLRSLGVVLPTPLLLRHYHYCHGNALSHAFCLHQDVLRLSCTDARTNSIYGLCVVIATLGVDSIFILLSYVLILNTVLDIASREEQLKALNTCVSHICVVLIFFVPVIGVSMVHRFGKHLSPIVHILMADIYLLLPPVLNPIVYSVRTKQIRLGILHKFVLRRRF
# Summary of the method: (§1)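 Whether a receptor–molecule pair is responsive (active) rests on the original authors' judgment that its measured signal was statistically different from baseline. Pairs without that judgment are non-responsive (inactive). Sources used varied assay methods, commonly transient luciferase assays in mammalian cell lines.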
# OR52D1 (Homo sapiens) = biological target: T2, OR52D1 (Homo sapiens) (UniProt Q9H346); details: stereoisomer not certain
# T2 sequence (whole entry): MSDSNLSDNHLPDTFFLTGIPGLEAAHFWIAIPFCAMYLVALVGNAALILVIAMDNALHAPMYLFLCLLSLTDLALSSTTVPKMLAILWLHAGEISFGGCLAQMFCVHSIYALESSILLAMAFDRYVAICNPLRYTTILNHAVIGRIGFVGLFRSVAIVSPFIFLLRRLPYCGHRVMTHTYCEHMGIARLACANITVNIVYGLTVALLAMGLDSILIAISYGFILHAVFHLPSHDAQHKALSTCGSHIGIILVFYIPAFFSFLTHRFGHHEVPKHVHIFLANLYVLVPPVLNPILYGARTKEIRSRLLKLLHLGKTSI
# Summary of the method: as §1
# 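Further: active if original authors judged signal statistically different from baseline.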
Compound,odorant receptor agonist call (OR51L1 (Homo sapiens)),odorant receptor agonist call (OR52D1 (Homo sapiens))
O=C(c1ccccc1)c1ccccc1,inactive,
CCCC(=O)OCC,,active
O=c1ccc2ccccc2o1,inactive,inactive
CCCCCCCCCCCCO,,inactive
O=C1Cc2ccccc2O1,inactive,
c1ccc2ncccc2c1,,inactive
CCCCCCCC(=O)OCC,,inactive
CCCCCCCCCCO,inactive,inactive
CCCCCC=O,inactive,inactive
C=CCOC(=O)CCCCCC,inactive,
CCCCCC(=O)CC,inactive,active
CCCCCCCCCCC(C)=O,,inactive
CCCCCCCO,inactive,inactive
CC(C)=CCCC(C)=CCO,inactive,inactive
COc1nccnc1CC(C)C,,active
CCCCCCCCCO,inactive,active

Compound,odorant receptor agonist call (OR51L1 (Homo sapiens)),odorant receptor agonist call (OR52D1 (Homo sapiens))
CCCCCCCCO,inactive,inactive
CCCCCCC(=O)[O-].[H+],inactive,active
CCCCCCCCCC(=O)[O-].[H+],inactive,inactive
O=C(O)C=Cc1ccccc1,,active
CC(=O)OCC=C(C)C,inactive,
c1ccc2[nH]ccc2c1,,inactive
CCCCCCOC(C)=O,inactive,
CC(C)=CCCC(C)CC=O (stereo unspecified),,inactive
CCOC(=O)C(C)C,inactive,inactive
CC12CCC(CC1=O)C2(C)C (stereo unspecified),inactive,inactive
CCCCCOC(=O)CCCCC,inactive,
CC(=O)OCc1ccccc1,inactive,
CCCCCCCC(C)=O,inactive,inactive
CCCCCCCC(=O)[O-].[H+],inactive,active
CCC(=O)O,inactive,active

# From the M2OR odorant receptor database
